High-throughput results: PubChem BioAssay, several laboratories
Yeast lifespan up = extends the lifespan of yeast | AID 775 | S. cerevisiae growth with nicotinamide, OD615; deaD strain in restrictive glucose medium | inhibition of the nicotinamide effect, % at 10 µM | 130,000 compounds, 0.68% hits;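 active = inhibition above a set limit, placed 3 SD over the median of all compounds, cut at about 26% in these data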;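 also: 0% = nicotinamide-treated wells and 100% = cells grown without nicotinamide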
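Measured by: optical density (absorbance) at 615 nm; System: modified budding yeast, DeaD strain; Medium: restrictive CSMM-D dextrose medium; Timing: 4 h preincubation then 48 h treatment at 30 °C.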
WT yeast gro inh = growth inhibition of WT yeast, mitochondrial fusion screen | mitochondrial fusion phenotypic screen, WT strain | inhibition, % at 10 µM | 190,000 compounds, 2.1% hits; in the data active = inhibition above about 58%; tested in S. cerevisiae
KCC2 mod = modulators of human KCC2 chloride dependent transport; AID 1456; B-score of Tl+ flux slope (higher = more flux/activation; lower = inhibition) at 10 µM; KCC2 cells, thallium flux FluoZin-2 fluorescence; 190,000 compounds, 2.2% hits;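 active = thallium flux slope and its plate-corrected score both differing from the plate sample mean at a set confidence after two filtering rounds, in either direction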;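 also: slope of fluorescence scaled to starting intensity during 10 to 20 s after thallium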
Target sequence (Q9H2X9 whole entry, looked up): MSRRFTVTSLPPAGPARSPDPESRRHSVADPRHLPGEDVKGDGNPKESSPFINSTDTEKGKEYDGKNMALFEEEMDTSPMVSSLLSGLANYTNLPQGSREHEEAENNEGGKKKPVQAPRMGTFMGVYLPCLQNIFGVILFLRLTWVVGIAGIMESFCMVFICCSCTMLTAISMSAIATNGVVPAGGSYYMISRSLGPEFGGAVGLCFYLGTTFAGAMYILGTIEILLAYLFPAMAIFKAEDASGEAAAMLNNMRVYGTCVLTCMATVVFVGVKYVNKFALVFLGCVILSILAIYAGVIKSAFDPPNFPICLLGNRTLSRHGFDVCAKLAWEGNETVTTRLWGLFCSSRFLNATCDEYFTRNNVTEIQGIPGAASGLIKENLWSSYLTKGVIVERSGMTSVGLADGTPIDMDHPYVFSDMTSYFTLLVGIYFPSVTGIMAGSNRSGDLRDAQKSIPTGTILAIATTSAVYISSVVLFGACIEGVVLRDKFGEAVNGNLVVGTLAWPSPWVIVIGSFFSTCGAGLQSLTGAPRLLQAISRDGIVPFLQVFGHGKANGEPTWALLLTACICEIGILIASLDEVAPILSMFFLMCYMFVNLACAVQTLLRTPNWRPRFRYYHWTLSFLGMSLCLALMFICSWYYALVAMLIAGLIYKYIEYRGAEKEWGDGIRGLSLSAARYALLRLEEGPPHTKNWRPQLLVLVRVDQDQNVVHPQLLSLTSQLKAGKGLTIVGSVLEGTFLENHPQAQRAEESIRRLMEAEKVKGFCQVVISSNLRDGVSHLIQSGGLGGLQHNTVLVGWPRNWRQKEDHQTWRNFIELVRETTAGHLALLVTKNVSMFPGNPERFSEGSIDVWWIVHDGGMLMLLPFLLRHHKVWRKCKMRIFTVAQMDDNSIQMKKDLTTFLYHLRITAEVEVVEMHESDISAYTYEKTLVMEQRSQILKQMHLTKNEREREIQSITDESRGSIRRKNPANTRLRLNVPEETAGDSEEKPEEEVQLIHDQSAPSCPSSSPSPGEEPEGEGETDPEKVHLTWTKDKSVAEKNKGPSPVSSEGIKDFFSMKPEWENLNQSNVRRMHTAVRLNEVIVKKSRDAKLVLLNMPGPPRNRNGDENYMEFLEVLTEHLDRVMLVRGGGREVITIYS
BB579 growth dn = yeast BB579 growth reduction in restrictive medium | 140,000 compounds, 0.51% hits | S. cerevisiae BB579 growth, OD615, 48 h | inhibition, % at 10 µM;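 active = inhibition above a set limit, 3 SD over the mean compound inhibition, cut at about 44% in these data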
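Assay system: S. cerevisiae DeaD strain BB579 yeast. Medium: CSMM-D restrictive synthetic medium containing dextrose (glucose). Times: 4 h cell preincubation, 48 h compound exposure, 30 °C humidified. Signal: OD615 turbidity measurement. Benchmarks: positive control amphotericin B 10 µg/mL.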
RAM network inh = inhibitors of the yeast RAM network; S. cerevisiae dse1pr::URA3 reporter, 5-FOA growth OD615, 2 d; analog-sensitive cbk1-as2 kinase mutant strain; inhibition, % at 50 µM; 190,000 compounds, 1.8% hits;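 active = inhibition above a set limit, 3 SD over mean compound inhibition, cut at about 8.4% in these data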;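 also: 0% = DMSO-only wells with no growth and 100% = 10 µM 1-NA-PP1 full growth; inhibition rescues growth on 5-FOA so higher OD means more RAM inhibition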
Active calls of the source: *; . = no result shown; ! = not confirmed by another sample. Only some compounds are listed: those with a hit (about 5.5% of all), similar ones and a draw of the others.

SMILES	Yeast lifespan up	WT yeast gro inh	KCC2 mod	BB579 growth dn	RAM network inh
C#CC[N+](C)(C)CCCCCCCCCCCC	-7	78*	-0.51	25	0
O=S(=O)(c1ccc(NC(=S)NCCC(c2ccccc2)c2ccccc2)cc1)N1CCOCC1	-1	-22	-0.26	6	7
O=C(CN1N=C(c2ccc(Cl)cc2)CCC1=O)NCCN1CCc2ccccc2C1	1	9	0.12	-58	1
Cc1c(C(=O)O)sc2nc(SCC(=O)Nc3ccc(S(=O)(=O)NC(C)(C)C)cc3)[nH]c(=O)c12	.	-12	0.64	.	8.5*
CCN(CC)c1nc2ccccc2nc1C(C#N)C(=O)NCCCOC (configuration not stated)	-11	-11	0.58	-5	1
Cc1c(C)n(Cc2ccccc2)c2ccc(C(=O)OCCCN(C)C)cc12	.	87*	-0.34	.	1
CCCCc1ccc(NC(=S)Nc2cccnc2)cc1	-9	6	-0.51	-17	1
O=C(Nn1c(-c2ccccc2)nc2ccccc2c1=O)C1CCC1	-11	70*	0.38	2	2
Cc1ccc(C)c(NC(=O)c2cc(-c3ccccc3)nn2-c2ccccc2)c1	-2	74*	0.15	-30	7
CCOc1cc(/C=C2\SC(=S)N(Nc3ccccc3)C2=O)ccc1O	-13	69*	-0.21	-37	3
Cc1cccc(/C=c2\s/c(=C\C(=O)C(C)(C)C)[nH]c2=O)c1	-5	55	12*	-59	5
CCN(C(=O)c1ccc2c(Cl)c3c(nc2c1)CCC3)c1cccc(C)c1	39*	42	-1.4	-38	-1
COc1ccc2nc(N=NC3=C(O)CC(C)(C)CC3=O)sc2c1	.	38	2	.	3
COc1ccc2nc(NC(=O)c3cccc(OCc4c(C)noc4C)c3)sc2c1	17	73*	-0.073	-24	3
Cc1cc(-c2sccc2Br)nc(-n2cccc2)n1	.	69*	-0.36	.	2
COc1ccc(-c2csc(Nc3ccccc3)[n+]2Cc2ccccc2)cc1	.	21	-0.0039	.	2
CC12CC3(C)CC(C)(C1)CC(C(=O)NC(=S)N1CCOCC1)(C2)C3	0	5	9.4*	-14	-1
CC1(C)CC(NC(=O)c2coc(=O)c(Br)c2)CC(C)(C)N1	12	1	.	-32	2
NC(=O)C1CCN(CC(=O)NC(=O)NC2CCCC2)CC1	.	-12	0.16	.	-1
CNS(=O)(=O)c1cc(NC(C)=O)c(C)cc1C	2	15	0.27	-13	1
Cc1ccc(/C=N/NC(=S)N2CCOCC2)cc1	0	17	32*	-9	0
COc1cc(/C=C(\C#N)c2nc3c(s2)CCCC3)ccc1O	-9	53	0.15	-6	9.6*
Cc1cc(Nc2ccccc2)n(-c2nc3ccccc3[nH]2)n1	-7	70	3.3*	-52	4
CCOC(=O)CSc1ccc(S(=O)(=O)N2CCCCC2)cc1[N+](=O)[O-]	8	10	-0.61	-51	8.7*
CC(=O)Nc1ccc(N=Nc2c(C)[nH]n(C(N)=S)c2=O)cc1	.	3	0.12	.	1
SMILES	Yeast lifespan up	WT yeast gro inh	KCC2 mod	BB579 growth dn	RAM network inh
O=C(c1ccc(Br)cc1)c1sc(N2CCOCC2)nc1-c1ccccc1	.	42	0.5	.	9.4*
CCOc1ccc(N2C(=O)/C(=C/c3ccccc3)N=C2SC)cc1	.	-14	1.1	.	2
c1ccc(-c2nnc(-c3ccccc3)nn2)cc1	.	.	-0.5	.	.
Cc1cccc(NC(=O)Nc2cccc(C)n2)n1	-8	-9	-0.85	-16	1
CC(C)N(C(=O)C(=O)c1cccn1-c1ccccc1C#N)C(C)C	6	42	1.2	-14	0
COc1ccc(Cl)cc1NC(=S)NNC(=O)c1cccs1	.	13	0.016	.	0
Cc1c(CN2CCC(CO)(CCOc3ccccc3)CC2)c(=O)n(-c2ccccc2)n1C	.	-13	0.071	.	1
COc1ccc(-n2c(SCC3OCCO3)nc3c(sc(=S)n3-c3ccccc3)c2=O)cc1OC	.	4	-1.1	.	8.6*
CC(=O)O[C@]1(C(C)=O)CC[C@H]2[C@@H]3C=C(Cl)C4=CC(=O)CC[C@]4(C)[C@H]3CC[C@@]21C	2	34	-1.1	-18	8.8*
S=c1[nH]nc(-c2cc(-c3ccccc3)n[nH]2)n1/N=C/c1ccc(Br)s1	.	.	1.5	.	.
c1ccc(-c2nnc(-c3ccccn3)nc2NC2CCCCC2)cc1	-18	63*	-1.3	94*	-1
Cc1ccc(Oc2cc(C)nc(-c3ccccc3O)n2)cc1	-15	.	.	-33	9.4*
O=C(c1ccccc1F)N1CCN(c2ccc([N+](=O)[O-])cc2-n2cccc2)CC1	.	.	-0.98	.	.
COc1ccc(Cn2c(C3CC3)nc3ccc(NC(C)=O)cc3c2=O)cc1	6	24	-0.035	-42	10*
CCN(Cc1ccccc1)C(=O)c1ccc(CNS(=O)(=O)c2ccc(C)cc2)cc1	9	9	-0.9	-27	11*
COc1ccc(NC(=S)Nc2cc(-c3ccccc3)[nH]n2)cc1Cl	-14	66*	.	-14	2
C/C(=N\NC(=O)CSc1nc(C)cc(C)n1)c1ccc([N+](=O)[O-])cc1	.	.	-0.072	.	.
CC(C)CNC(=S)Nc1ccc(Oc2ccccc2)cc1	-1	63*	-1.3	11	3
O=[N+]([O-])c1cc(S(=O)(=O)N2CCCCCC2)ccc1F	66*	48	-0.48	-7	2
O=C(NNC(=O)c1cccnc1SCc1cccc([N+](=O)[O-])c1)c1ccccn1	0	1	6.9*	-21	2
Cn1c(C(=O)OC(C(=O)NC2CCCCC2)c2ccncc2)cc2sccc21 (configuration not stated)	-4	-2	-2.5	-66	5
Cc1onc(-c2c(Cl)cccc2Cl)c1C(=O)ONC(=O)c1ccccc1	.	.	0.44	.	.
O=C1Nc2ccccc2C12OCC1(CO2)COC2(OC1)C(=O)Nc1ccccc12 (configuration not stated)	67*	-7	1.2	-46	2
CC(=O)N(Cc1cc(=O)[nH]c2ccccc12)c1cccc(C)c1	-1	65*	.	-30	3
Cc1nc(SCC(=O)NCC(F)(F)F)c2c(-c3cccs3)csc2n1	-2	3	1.1	-28	4
O=C1NC2(C=Cc3c(ccc4ccccc34)O2)Oc2ccccc21 (configuration not stated)	-28	-4	-0.77	43	2
Cc1onc(-c2ccccc2)c1C(=O)NC(=S)Nc1sc2c(c1C#N)CCCC2	1	2	23*	-10	4
Clc1cc(Cl)c(OCc2nc(-c3ccccn3)no2)cc1Cl	-1	10	1.1	-68	11*
O=C(COc1ccc(Cl)cc1Cl)NC(=O)N1CCCCC1	-1	21	-0.42	-34	2
